Laboratory results: ChEMBL document CHEMBL1154405, “An early response to environmental stress involves regulation of OmpX and OmpF, two enterobacterial outer membrane pore-forming proteins” (2007)
Calls of active or inactive are those of the source. No cut-off for these calls is given here.

Experiments:
Escherichia coli [1] = assay: Effect on ompF-lacZ fusion translation in wild type Escherichia coli AG100 assessed as percent decrease in Miller units of beta-galactosidase activity after 60 mins relative to control; assay type: functional; design: scale not given: the % may be the effect or the level left
In short: (§1)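 ompF promoter–lacZ fusions (pCeJa01, pCeJa02) carried in E. coli AG100 and its marA mutant CH164, and in MC1061 and MC1061 ompX::Cm. Cultures grown in LB (with or without NaCl) to OD600 0.2, then stress added at subinhibitory levels set per strain and promoter from MIC assays, 37°C. β-Galactosidase measured at time intervals (Miller method); percent decrease versus control, SD, Student t test.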

Escherichia coli [2] = assay: Effect on ompF-lacZ fusion translation in wild type Escherichia coli MC1061 assessed as percent decrease in Miller units of beta-galactosidase activity after 120 mins relative to control; assay type: functional; design: scale not given: the % may be the effect or the level left; in short: as §1
Klebsiella aerogenes [3] = assay: Increase in ompX-lacZ expression in Enterobacter aerogenes ATCC 15038 assessed as increase in beta-galactosidase activity after 60 mins relative to control; assay type: functional, organism-based
In short: (§2)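 Strains electrotransformed with an ompX–lacZ fusion plasmid (pMD08): E. coli JM109, MC1061 ompX::Cm, AG100, CH164 (marA), E. aerogenes ATCC 15038. Grown in LB (with or without NaCl) to OD600 0.2 at 37°C. Treated with subinhibitory stresses (MIC-derived) or NaCl osmotic shock. Miller units read after 60 min; means of five independent experiments with SD.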

Escherichia coli [4] = assay: Effect on ompF-lacZ fusion translation in ompX-negative Escherichia coli mutant assessed as percent decrease in Miller units of beta-galactosidase activity after 90 mins relative to control; assay type: functional; design: scale not given: the % may be the effect or the level left; in short: as §1
Escherichia coli [5] = assay: Increase in ompX-lacZ expression in marA-negative Escherichia coli CH164 mutant assessed as beta-galactosidase activity after 60 mins relative to control; assay type: functional; in short: as §2
Escherichia coli [6] = assay: Increase in ompX-lacZ expression in Escherichia coli JM109 assessed as increase in beta-galactosidase activity after 60 mins relative to control; assay type: functional, organism-based; in short: as §2
Klebsiella aerogenes [7] = assay: Increase in ompX-lacZ expression in Enterobacter aerogenes ATCC 15038 assessed as ompX upregulation after 60 mins relative to control; assay type: functional, organism-based; in short: as §2
Escherichia coli [8] = assay: Effect on ompF-lacZ fusion translation in wild type Escherichia coli MC1061 assessed as percent decrease in Miller units of beta-galactosidase activity after 60 mins relative to control; assay type: functional; design: scale not given: the % may be the effect or the level left
In short: (§3)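 E. coli strains carrying ompF-lacZ reporter constructs (pCeJa01/pCeJa02) were grown in LB broth, with or without NaCl, to early exponential phase (OD600 0.2). Stress compounds were then added at subinhibitory concentrations, set from MICs for each strain and promoter, and incubation continued at 37°C. Beta-galactosidase activity (Miller method) was read at time intervals. Percent decrease versus control was calculated, with Student t test and standard deviations.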

Escherichia coli [9] = assay: Increase in ompX-lacZ expression in Escherichia coli JM109 assessed as ompX upregulation after 60 mins relative to control; assay type: functional, organism-based; in short: as §2
Escherichia coli [10] = assay: Effect on ompF-lacZ fusion translation in ompX-negative Escherichia coli mutant assessed as percent decrease in Miller units of beta-galactosidase activity after 120 mins relative to control; assay type: functional; design: scale not given: the % may be the effect or the level left; in short: as §1
Escherichia coli [11] = assay: Effect on ompF-lacZ fusion translation in wild type Escherichia coli AG100 assessed as percent decrease in Miller units of beta-galactosidase activity after 90 mins relative to control; assay type: functional; design: scale not given: the % may be the effect or the level left; in short: as §3
Escherichia coli [12] = assay: Increase in ompX-lacZ expression in Escherichia coli deltaompX mutant assessed as ompX upregulation after 60 mins relative to control; assay type: functional
In short: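 E. coli ompX::Cm strain transformed by electroporation with pMD08 (ompX-lacZ fusion), grown in LB broth (with or without NaCl) to OD600 0.2. Stresses were then added at strain-specific subinhibitory concentrations derived from MICs; osmotic shock was given as NaCl. Cultures were incubated 60 min at 37°C with growth rate monitored. Miller-unit beta-galactosidase activity is the mean of five independent experiments with SD.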

Escherichia coli [13] = assay: Effect on ompF-lacZ fusion translation in wild type Escherichia coli MC1061 assessed as percent decrease in Miller units of beta-galactosidase activity after 90 mins relative to control; assay type: functional; design: scale not given: the % may be the effect or the level left; in short: as §1
Escherichia coli [14] = assay: Effect on ompF-lacZ fusion translation in wild type Escherichia coli AG100 assessed as percent decrease in Miller units of beta-galactosidase activity after 120 mins relative to control; assay type: functional; design: scale not given: the % may be the effect or the level left; in short: as §1
Escherichia coli [15] = assay: Increase in ompX-lacZ expression in Escherichia coli deltaompX mutant assessed as increase in beta-galactosidase activity after 60 mins relative to control; assay type: functional, organism-based; in short: as §2
Escherichia coli [16] = assay: Effect on ompF-lacZ fusion transcription in ompX-negative Escherichia coli mutant assessed as percent decrease in Miller units of beta-galactosidase activity after 90 mins relative to control; assay type: functional; design: scale not given: the % may be the effect or the level left; in short: as §1
Escherichia coli [17] = assay: Effect on ompF-lacZ fusion transcription in wild type Escherichia coli AG100 assessed as percent decrease in Miller units of beta-galactosidase activity after 120 mins relative to control; assay type: functional; design: scale not given: the % may be the effect or the level left; in short: as §1
Escherichia coli [18] = assay: Effect on ompF-lacZ fusion transcription in wild type Escherichia coli MC1061 assessed as percent decrease in Miller units of beta-galactosidase activity after 120 mins relative to control; assay type: functional; design: scale not given: the % may be the effect or the level left; in short: as §1
Escherichia coli [19] = assay: Effect on ompF-lacZ fusion transcription in ompX-negative Escherichia coli mutant assessed as percent decrease in Miller units of beta-galactosidase activity after 120 mins relative to control; assay type: functional; design: scale not given: the % may be the effect or the level left; in short: as §1
Escherichia coli [20] = assay: Effect on ompF-lacZ fusion transcription in wild type Escherichia coli MC1061 assessed as percent decrease in Miller units of beta-galactosidase activity after 90 mins relative to control; assay type: functional; design: scale not given: the % may be the effect or the level left; in short: as §1
Escherichia coli [21] = assay: Effect on ompF-lacZ fusion transcription in wild type Escherichia coli AG100 assessed as percent decrease in Miller units of beta-galactosidase activity after 60 mins relative to control; assay type: functional; design: scale not given: the % may be the effect or the level left; in short: as §1
Klebsiella aerogenes [22] = assay: Induction of ompX-lacZ expression in Enterobacter aerogenes ATCC 15038 assessed as total RNA content after 30 mins by RT-PCR; assay type: functional, organism-based
Escherichia coli [23] = assay: Effect on ompF-lacZ fusion transcription in ompX-negative Escherichia coli mutant assessed as percent decrease in Miller units of beta-galactosidase activity after 60 mins relative to control; assay type: functional; design: scale not given: the % may be the effect or the level left; in short: as §1
Escherichia coli [24] = assay: Effect on ompF-lacZ fusion transcription in marA-negative Escherichia coli CH164 mutant assessed as percent decrease in Miller units of beta-galactosidase activity after 90 mins relative to control; assay type: functional; design: scale not given: the % may be the effect or the level left; in short: as §1
Escherichia coli [25] = assay: Effect on ompF-lacZ fusion transcription in marA-negative Escherichia coli CH164 mutant assessed as percent decrease in Miller units of beta-galactosidase activity after 60 mins relative to control; assay type: functional; design: scale not given: the % may be the effect or the level left; in short: as §1
Escherichia coli [26] = assay: Effect on ompF-lacZ fusion transcription in wild type Escherichia coli AG100 assessed as percent decrease in Miller units of beta-galactosidase activity after 90 mins relative to control; assay type: functional; design: scale not given: the % may be the effect or the level left; in short: as §1
Escherichia coli [27] = assay: Effect on ompF-lacZ fusion translation in ompX-negative Escherichia coli mutant assessed as percent decrease in Miller units of beta-galactosidase activity after 60 mins relative to control; assay type: functional; design: scale not given: the % may be the effect or the level left; in short: as §1
Escherichia coli [28] = assay: Effect on ompF-lacZ fusion translation in marA-negative Escherichia coli CH164 mutant assessed as percent decrease in Miller units of beta-galactosidase activity after 120 mins relative to control; assay type: functional; design: scale not given: the % may be the effect or the level left; in short: as §3
Escherichia coli [29] = assay: Effect on ompF-lacZ fusion translation in marA-negative Escherichia coli CH164 mutant assessed as percent decrease in Miller units of beta-galactosidase activity after 60 mins relative to control; assay type: functional; design: scale not given: the % may be the effect or the level left; in short: as §3
Escherichia coli [30] = assay: Effect on ompF-lacZ fusion transcription in marA-negative Escherichia coli CH164 mutant assessed as percent decrease in Miller units of beta-galactosidase activity after 120 mins relative to control; assay type: functional; design: scale not given: the % may be the effect or the level left; in short: as §3
Escherichia coli [31] = assay: Effect on ompF-lacZ fusion translation in marA-negative Escherichia coli CH164 mutant assessed as percent decrease in Miller units of beta-galactosidase activity after 90 mins relative to control; assay type: functional; design: scale not given: the % may be the effect or the level left; in short: as §3
Escherichia coli [32] = assay: Induction of ompX transcription in SoxS-positive Escherichia coli K12 relative to control; assay type: functional

Compound | Activity (Escherichia coli [1]) | Activity (Escherichia coli [2]) | Activity (Klebsiella aerogenes [3]) | Activity (Escherichia coli [4]) | Activity (Escherichia coli [5]) | Activity (Escherichia coli [6]) | Activity (Klebsiella aerogenes [7]) | Activity (Escherichia coli [8]) | Activity (Escherichia coli [9]) | Activity (Escherichia coli [10]) | Activity (Escherichia coli [11]) | Activity (Escherichia coli [12]) | Activity (Escherichia coli [13]) | Activity (Escherichia coli [14]) | Activity (Escherichia coli [15]) | Activity (Escherichia coli [16]) | Activity (Escherichia coli [17]) | Activity (Escherichia coli [18]) | Activity (Escherichia coli [19]) | Activity (Escherichia coli [20]) | also measured
c1ccc(-c2ccccn2)nc1 [DIPYRIDYL] | 52% | 18.4% | Active | 19% | Active | Active | Active | 7.4% | Active | 28.6% | 53% | 2 | 16.1% | 55% |  |  |  |  |  |  | 
CCn1cc(C(=O)O)c(=O)c2ccc(C)nc21 |  |  | Active |  |  | Active | Active |  | Active |  |  |  |  |  | Active |  |  |  |  |  | 
CCn1cc(C(=O)O)c(=O)c2cc(F)c(N3CCNCC3)cc21 [NORFLOXACIN] | 14.1% | 27.5% | Active | 21.7% | 1.5 | Active | Active |  | Active | 22% |  |  | 27.1% | 16.6% | Active | 18.6% | 8.2% | 24% | 19.2% | 14.9% | Activity (Escherichia coli [21]): 13.2%
NCCc1ccccc1 |  |  | Active |  |  | Active | Active |  | Active |  |  |  |  |  | Active |  |  |  |  |  | 
O=C(O)c1ccccc1O [SALICYLIC ACID] | 59% | 45.6% | Active | 40.9% |  | Active | Active | 42.5% | Active | 43.7% | 51.8% | 2 | 46.8% | 49% |  | 26% | 15.8% | 17.3% | 14.8% | 25% | Activity (Klebsiella aerogenes [22]): Active; Activity (Escherichia coli [23]): 21%; Activity (Escherichia coli [24]): 15.5%; Activity (Escherichia coli [25]): 17.4%; Activity (Escherichia coli [26]): 25.7%; Activity (Escherichia coli [21]): 29.9%; Activity (Escherichia coli [27]): 35.3%
CO[C@@H]1[C@@H](OC(N)=O)[C@@H](O)[C@H](Oc2ccc3c(O)c(NC(=O)c4ccc(O)c(CC=C(C)C)c4)c(=O)oc3c2C)OC1(C)C [NOVOBIOCIN] | 48.5% | 50.9% | Active | 45.3% | Active | Active | Active | 21.3% | Active | 55.2% | 39.8% | 2 | 38.4% | 46.8% |  | 25.3% | 25.7% | 36.5% | 36% | 28.6% | Activity (Escherichia coli [28]): 26.9%; Activity (Klebsiella aerogenes [22]): Active; Activity (Escherichia coli [29]): 23.6%; Activity (Escherichia coli [23]): 17%; Activity (Escherichia coli [30]): 24.5%; Activity (Escherichia coli [24]): 20%; Activity (Escherichia coli [31]): 21.2%; Activity (Escherichia coli [25]): 9.5%; Activity (Escherichia coli [26]): 32.6%; Activity (Escherichia coli [21]): 25.5%; Activity (Escherichia coli [27]): 28.4%
C[n+]1ccc(-c2cc[n+](C)cc2)cc1 [PARAQUAT] |  |  | Active |  |  | Active | Active |  | Active |  |  |  |  |  | Active |  |  |  |  |  | Activity (Escherichia coli [32]): 1.2
